Residue numbers refer to the chain shown, from its start.
Experiments:
[1] = test system: T1, Nonstructural protein 5A (Hepatitis C virus), Q5L478 [Y93H]; assay: Inhibition of NS5A Y93H mutant in HCV genotype 1a infected in HuH7 replicon cells assessed as decrease in viral replication after 3 days by RT-PCR method; format: cell-based; conditions: Hepatitis C virus subtype 1a
T1 sequence (whole entry): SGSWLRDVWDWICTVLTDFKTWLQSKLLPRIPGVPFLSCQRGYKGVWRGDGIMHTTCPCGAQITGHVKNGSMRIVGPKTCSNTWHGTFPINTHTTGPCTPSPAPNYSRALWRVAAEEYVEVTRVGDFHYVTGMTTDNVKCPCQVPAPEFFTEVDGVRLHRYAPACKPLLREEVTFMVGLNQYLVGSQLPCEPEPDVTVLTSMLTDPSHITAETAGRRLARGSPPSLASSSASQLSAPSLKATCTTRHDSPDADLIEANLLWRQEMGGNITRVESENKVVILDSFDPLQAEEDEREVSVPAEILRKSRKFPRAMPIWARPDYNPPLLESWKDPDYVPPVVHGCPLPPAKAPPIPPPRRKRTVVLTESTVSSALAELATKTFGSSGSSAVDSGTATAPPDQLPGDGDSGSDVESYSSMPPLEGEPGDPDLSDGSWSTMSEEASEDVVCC

[2] = Oral bioavailability in Beagle dog at 5 mg/kg by LC/MS method; format: ADME, organism-based, Canis lupus familiaris; conditions: in vivo
In short: (§1)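 Beagle dogs, two animals per dosing group. Oral dose was given in 10% TWEEN. Blood was collected and spun to plasma, and plasma compound levels were measured by LC/MS.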

[3] = target: T2, Nonstructural protein 5A (Hepatitis C virus) (UniProt Q5L478); assay: Inhibition of NS5A D168Y mutant in HCV genotype 1b infected in HuH7 replicon cells assessed as decrease in viral replication after 3 days by RT-PCR method; format: cell-based; conditions: Hepatitis C virus subtype 1b
T2 sequence (whole entry): T1 sequence (whole entry) with H93Y

[4] = Resistance ratio of EC90 for NS5A A92K mutant in HCV genotype 1b infected in HuH7 replicon cells to EC90 for NS5A in HCV genotype 1a infected in HuH7 replicon cells; format: cell-based
[5] = target: T2, Nonstructural protein 5A (Hepatitis C virus); assay: Inhibition of NS5A L31M mutant in HCV genotype 2a infected in HuH7 replicon cells assessed as decrease in viral replication after 3 days by RT-PCR method; format: cell-based; conditions: Hepatitis C virus subtype 2a
[6] = test system: Huh-7; assay: Cytotoxicity against human HuH7 cells assessed as effect on GAPDH mRNA levels up to 25 uM; format: cell-based
In short: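 Huh-7 cells were exposed to compound up to a top concentration of 25 µM. Cytotoxicity was monitored as the change in GAPDH mRNA levels.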

[7] = test system: Hepatitis C virus subtype 1a; assay: Resistance ratio of EC90 for NS5A M28T mutant in HCV genotype 1a infected in HuH7 replicon cells to EC90 for NS5A in HCV genotype 1a infected in HuH7 replicon cells; format: cell-based
[8] = target: T2, Nonstructural protein 5A (Hepatitis C virus); assay: Inhibition of NS5A L31V mutant in HCV genotype 1a infected in HuH7 replicon cells assessed as decrease in viral replication after 3 days by RT-PCR method; format: cell-based; conditions: Hepatitis C virus subtype 1a
[9] = target: T2, Nonstructural protein 5A (Hepatitis C virus); assay: Inhibition of NS5A M31V mutant in HCV genotype 2b infected in HuH7 replicon cells assessed as decrease in viral replication after 3 days by RT-PCR method; format: cell-based; conditions: Hepatitis C virus subtype 2b
[10] = Clearance in Beagle dog at 1 mg/kg, iv by LC/MS method; format: ADME, organism-based, Canis lupus familiaris; conditions: in vivo
In short: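 Beagle dogs, two animals per group, dosed IV at 1 mg/kg in 60% PEG200. Plasma was prepared from collected blood by centrifugation, and compound was quantified by LC/MS.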

[11] = test system: Nonstructural protein 5A (Hepatitis C virus), Q5L478 [UNDEFINED MUTATION]; assay: Inhibition of NS5A L31M/Y93C double mutant in HCV genotype 1a infected in HuH7 replicon cells assessed as decrease in viral replication after 3 days by RT-PCR method; format: cell-based; conditions: Hepatitis C virus subtype 1a
[12] = MRT in Wistar Han rat at 10 mg/kg, po by LC/MS method; format: ADME, organism-based; conditions: in vivo
In short: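 Male Wistar Han rats, two per dosing group, dosed orally at 10 mg/kg in 10% TWEEN. Plasma was separated from collected blood by centrifugation and analysed by LC/MS.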

[13] = test system: Hepatitis C virus subtype 1a; assay: Resistance ratio of EC90 for NS5A M28K mutant in HCV genotype 1a infected in HuH7 replicon cells to EC90 for NS5A in HCV genotype 1a infected in HuH7 replicon cells; format: cell-based
[14] = target: T2, Nonstructural protein 5A (Hepatitis C virus); assay: Inhibition of NS5A R81W mutant in HCV genotype 1a infected in HuH7 replicon cells assessed as decrease in viral replication after 3 days by RT-PCR method; format: cell-based; conditions: Hepatitis C virus subtype 1a
[15] = target: T2, Nonstructural protein 5A (Hepatitis C virus); assay: Inhibition of NS5A F28Y mutant in HCV genotype 2a infected in HuH7 replicon cells assessed as decrease in viral replication after 3 days by RT-PCR method; format: cell-based; conditions: Hepatitis C virus subtype 2a
[16] = AUC in Beagle dog at 5 mg/kg, po by LC/MS method; format: ADME, organism-based, Canis lupus familiaris; conditions: in vivo; in short: as §1
[17] = Resistance ratio of EC90 for NS5A L31V mutant in HCV genotype 3a infected in HuH7 replicon cells to EC90 for NS5A in HCV genotype 1a infected in HuH7 replicon cells; format: cell-based
[18] = target: T2, Nonstructural protein 5A (Hepatitis C virus); assay: Inhibition of NS5A A30K mutant in HCV genotype 3a infected in HuH7 replicon cells assessed as decrease in viral replication after 3 days by RT-PCR method; format: cell-based; conditions: Hepatitis C virus subtype 3a
[19] = Resistance ratio of EC90 for NS5A L31V mutant in HCV genotype 1b infected in HuH7 replicon cells to EC90 for NS5A in HCV genotype 1a infected in HuH7 replicon cells; format: cell-based
[20] = Resistance ratio of EC90 for NS5A M31V mutant in HCV genotype 2b infected in HuH7 replicon cells to EC90 for NS5A in HCV genotype 1a infected in HuH7 replicon cells; format: cell-based
[21] = test system: Hepatitis C virus subtype 1a; assay: Resistance ratio of EC90 for NS5A Q30R mutant in HCV genotype 1a infected in HuH7 replicon cells to EC90 for NS5A in HCV genotype 1a infected in HuH7 replicon cells; format: cell-based
[22] = test system: Hepatitis C virus subtype 1a; assay: Resistance ratio of EC90 for NS5A L31V mutant in HCV genotype 1a infected in HuH7 replicon cells to EC90 for NS5A in HCV genotype 1a infected in HuH7 replicon cells; format: cell-based

COC(=O)N[C@H](C(=O)N1CCC[C@H]1c1ncc(-c2cc(F)c3c(c2)O[C@@H](c2ccc(C4CC4)s2)n2c-3cc3cc(-c4cnc([C@@H]5CCCN5C(=O)[C@@H](NC(=O)OC)[C@@H]5CCOC(C)(C)C5)[nH]4)ccc32)[nH]1)C(C)C
EC90 [1]: 33 pM
bioavailability [2]: 14.9%
EC90 [3]: 1.8 pM
Ratio [4]: 6
EC90 [5]: 25 pM
Activity [6]: Non-Toxic
Ratio [7]: < 1
EC90 [8]: 4.3 pM
EC90 [9]: 19 pM
clearance [10]: 2.9 mL/min/kg
EC90 [11]: 180 pM
MRT [12]: 6.5 h
Ratio [13]: 100
EC90 [14]: 0.32 pM
EC90 [15]: 69 pM
AUC [16]: 4.19 µM·h
Ratio [17]: 762
EC90 [18]: 18 pM
Ratio [19]: 1
Ratio [20]: 5
Ratio [21]: 28
Ratio [22]: 1

Reference: ChEMBL document CHEMBL4177770, “Discovery of MK-6169, a Potent Pan-Genotype Hepatitis C Virus NS5A Inhibitor with Optimized Activity against Common Resistance-Associated Substitutions” (J Med Chem, 2018)
